Data taken from paper PMC4814305 (The Biochemical journal, 2016).
pIC50, pKi: −log10 of the molar value. Values joined by “and” are separate entries in the source; they are usually repeats but may differ in a detail not shown here. Identical values can stand only once. “Also recorded” adds a separate entry of the source. Blank lines part the entries; values can stand above or below the molecule they belong to.

Tests used:
[1] = target: T1, mitochondrial pyruvate carrier (MPC) (Rattus norvegicus, UniProt P38718+P63031); assay: [1-14C] pyruvate uptake into isolated rat liver mitochondria; assay type: biochemical
T1 sequence (P63031 1-109): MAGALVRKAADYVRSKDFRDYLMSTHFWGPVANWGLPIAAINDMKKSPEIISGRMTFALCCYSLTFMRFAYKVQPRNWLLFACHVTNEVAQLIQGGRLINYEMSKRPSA
T1 sequence (P38718 1-127): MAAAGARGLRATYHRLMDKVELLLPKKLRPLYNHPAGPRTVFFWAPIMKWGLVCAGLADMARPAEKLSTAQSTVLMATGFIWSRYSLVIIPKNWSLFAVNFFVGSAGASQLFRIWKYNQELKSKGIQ
In short: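 Liver mitochondria from male Wistar rats (~275 g) were isolated by homogenisation, differential and Percoll centrifugation, then held 2 min on ice at 6 mg protein/mL with test compound. Uptake ran in pH 6.8 KCl/MOPS/EGTA buffer with 1 μM rotenone, 60 μM [1-14C]pyruvate and 3H2O at 9°C, stopped at 45 s by rapid sedimentation. Four replicates per concentration, 3 preparations; Ki fitted from % of control, mean ± S.E.M.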

MCT4 = target: T2, MCT4 (Homo sapiens, UniProt O15427); assay: [U-14C] L-lactate uptake by Xenopus laevis oocytes expressing MCT4; assay type: cell-based; conditions: cooperative inhibition fit
T2 sequence (O15427 1-465): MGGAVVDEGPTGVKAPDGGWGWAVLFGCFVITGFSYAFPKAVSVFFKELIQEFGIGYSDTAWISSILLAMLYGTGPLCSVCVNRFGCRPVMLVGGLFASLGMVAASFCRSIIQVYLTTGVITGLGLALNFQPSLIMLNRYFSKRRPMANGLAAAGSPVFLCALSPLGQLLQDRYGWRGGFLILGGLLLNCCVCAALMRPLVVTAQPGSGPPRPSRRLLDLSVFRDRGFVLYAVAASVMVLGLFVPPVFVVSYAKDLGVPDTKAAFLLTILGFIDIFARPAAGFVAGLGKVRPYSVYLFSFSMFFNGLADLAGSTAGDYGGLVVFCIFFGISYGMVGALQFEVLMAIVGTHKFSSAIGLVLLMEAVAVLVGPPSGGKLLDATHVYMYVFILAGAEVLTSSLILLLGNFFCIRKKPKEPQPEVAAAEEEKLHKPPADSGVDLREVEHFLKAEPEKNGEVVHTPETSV

DB-1 xenografts = conditions: 100 mg/kg i.p., cited from earlier work
[2] = test system: DB-1 human melanoma cells; assay: L-lactate output and intracellular [L-lactate] of DB-1 melanoma cells; assay type: cell-based; conditions: DB-1 cells, 1 h, vs DMSO
MCT2 = target: T3, MCT2 (Rattus norvegicus, UniProt Q63344); assay: [U-14C] L-lactate uptake by Xenopus laevis oocytes expressing MCT2; assay type: cell-based; conditions: cooperative inhibition fit
T3 sequence (Q63344 1-489): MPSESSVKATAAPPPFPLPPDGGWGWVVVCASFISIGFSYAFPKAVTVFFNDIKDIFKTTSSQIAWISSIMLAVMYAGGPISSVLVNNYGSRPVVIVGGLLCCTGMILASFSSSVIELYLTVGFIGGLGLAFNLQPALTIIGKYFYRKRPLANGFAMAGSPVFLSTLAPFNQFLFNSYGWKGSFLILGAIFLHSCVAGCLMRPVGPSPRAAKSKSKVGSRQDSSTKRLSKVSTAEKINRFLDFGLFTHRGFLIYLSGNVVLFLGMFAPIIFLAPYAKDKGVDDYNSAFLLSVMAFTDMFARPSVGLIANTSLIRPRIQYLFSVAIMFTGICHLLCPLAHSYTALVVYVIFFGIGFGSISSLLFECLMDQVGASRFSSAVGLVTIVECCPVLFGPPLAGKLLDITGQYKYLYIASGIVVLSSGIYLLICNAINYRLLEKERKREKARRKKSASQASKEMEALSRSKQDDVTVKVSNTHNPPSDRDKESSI
T3 sequence (O88775 34-328 partner): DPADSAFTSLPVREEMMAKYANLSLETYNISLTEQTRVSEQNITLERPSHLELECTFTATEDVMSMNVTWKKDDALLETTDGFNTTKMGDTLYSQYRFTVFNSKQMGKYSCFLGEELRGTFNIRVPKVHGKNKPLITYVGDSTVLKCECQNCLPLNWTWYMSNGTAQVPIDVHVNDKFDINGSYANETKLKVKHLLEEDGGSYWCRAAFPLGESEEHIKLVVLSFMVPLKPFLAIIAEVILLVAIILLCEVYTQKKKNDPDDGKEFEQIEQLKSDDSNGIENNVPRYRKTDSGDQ

MCT1 = target: T4, MCT1 (Rattus norvegicus, UniProt P53987); assay: [U-14C] L-lactate uptake by Xenopus laevis oocytes expressing MCT1; assay type: cell-based; conditions: cooperative inhibition fit
T4 sequence (P53987 1-494): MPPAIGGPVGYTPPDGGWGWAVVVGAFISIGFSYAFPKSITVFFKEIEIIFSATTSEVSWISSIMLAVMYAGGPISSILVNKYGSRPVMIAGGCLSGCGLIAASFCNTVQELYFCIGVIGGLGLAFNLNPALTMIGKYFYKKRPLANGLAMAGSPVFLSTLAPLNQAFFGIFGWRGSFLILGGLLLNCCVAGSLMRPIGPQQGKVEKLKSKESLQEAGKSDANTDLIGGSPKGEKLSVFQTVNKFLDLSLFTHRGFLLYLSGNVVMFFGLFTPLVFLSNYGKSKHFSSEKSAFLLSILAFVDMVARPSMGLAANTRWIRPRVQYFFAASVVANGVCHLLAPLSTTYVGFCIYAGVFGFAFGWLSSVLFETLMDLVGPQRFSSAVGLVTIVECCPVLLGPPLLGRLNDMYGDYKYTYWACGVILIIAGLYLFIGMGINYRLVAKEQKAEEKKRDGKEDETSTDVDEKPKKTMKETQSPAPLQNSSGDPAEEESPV

[3] = test system: uncoupled pyruvate oxidation by isolated rat heart mitochondria; assay: Uncoupled pyruvate oxidation by rat heart mitochondria; assay type: biochemical

Structure (SMILES): N#CC(=Cc1ccc(O)cc1)C(=O)O [CHC, α-cyano-4-hydroxycinnamate]
- inhibition of mitochondrial pyruvate carrier (pyruvate uptake) ([1]; rat liver mitochondria, 10 μM inhibitor): > 90%

- Hill coefficient of inhibition of MCT4 (MCT4): 1.65–1.85 and 1.84 ± 0.19
- pKi [1]: 5.60
- Hill coefficient of inhibition of MCT2 (MCT2): 1.86 ± 0.34
- Hill coefficient of inhibition of MCT1 (MCT1): 1.65–1.85 and 1.65 ± 0.23
- pIC50 ([3]; read-out: IC50 for inhibition of uncoupled pyruvate oxidation, 30°C, pyruvate + malate, FCCP): ~5.15 and ~5.12
Structure (SMILES): O=C(O)c1nn(Cc2ccc(Cl)cc2Cl)c2ccccc12 [LND, Lonidamine]
- tumour pHi after LND treatment (DB-1 xenografts; DB-1 xenografts in mice, within about 40 min, from 6.9 ± 0.1): 6.3 ± 0.1
- decrease in the tumour NTP/Pi ratio (DB-1 xenografts; DB-1 xenografts in mice, within about 3 hr): 66.8 ± 5.7%
- decrease in extracellular pH of the tumour (DB-1 xenografts; DB-1 xenografts in mice): ~ 0.2 pH units
- rise in tumour [L-lactate] (DB-1 xenografts; DB-1 xenografts in mice): three-fold
- change in pHi of liver (DB-1 xenografts; mice, 20 min post-injection): only a slight transient change
- change in NTP/Pi of the liver (DB-1 xenografts; mice, 40 min post-injection): only a transient small decrease
- change in NTP/Pi ratio of muscle and brain (DB-1 xenografts; mice): no change
- change in pHi of normal muscle or brain (DB-1 xenografts; mice): No significant change
- increase of intracellular [L-lactate] ([2]; 40 μM LND): two-fold
- L-lactate output ([2]; 40 μM and 150 μM LND): decrease in L-lactate output
- L-lactate output ([2]; 150 μM LND): decreased L-lactate output; also recorded: L-lactate output decreased
- increase of intracellular [L-lactate] ([2]; 150 μM LND): > five-fold; also recorded: eight-fold
- L-lactate output ([2]; 1–10 μM LND): increased L-lactate output
- intracellular [L-lactate] ([2]; 1–10 μM LND): without a detectable increase
- effect on uncoupled pyruvate oxidation ([3]; 30°C, 2 μM LND): without effect
- inhibition of uncoupled pyruvate oxidation ([3]; 30°C, 3 μM LND): ~ 15%
- inhibition of uncoupled pyruvate oxidation ([3]; 30°C, 10 μM LND): ~70%
